The term IC50 denotes the concentration that inhibits the measured activity by half.

The subject of experiment [1] is MCF7. Description: Inhibition of PI3K in human MCF7 cells assessed as decrease in p-Akt/Akt ratio at 0.1 to 10 uM by Western blot analysis. To be noted: dose microM 0.1-10. For orientation: Immunoblotting shows a protein as a band on a membrane.
The test system of experiment [2] is MCF7. Description: Induction of apoptosis in human MCF7 cells assessed as necrotic cells at 0.2 uM incubated for 48 hrs by annexin V-FITC and propidium iodide staining based flow cytometry analysis (reference value: 0.3 %). In kind it is functional. On the technique in general: A flow cytometer gives signals particle by particle.
Experiment [3] relates to A549. Description: Antiproliferative activity against human A549 cells assessed as reduction in cell viability incubated for 72 hrs by SRB assay. In kind it is functional, cell-based. To be noted: A549, 72 h. The method, boiled down:
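Cell lines grown at 37 °C in 5% CO₂: A549 in RPMI1640, MCF-7 in DMEM, each with 10% FBS plus penicillin/streptomycin/amphotericin B. Cells exposed to a range of compound concentrations for 72 h, then TCA-fixed and SRB-stained. Growth inhibition = 100 − 100×(OD sample − OD day 0)/(OD negative control − OD day 0). IC50 from non-linear regression of percent growth against concentration.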

Experiment [4] relates to L02. Description: Cytotoxicity against human L02 cells assessed as reduction in cell viability incubated for 72 hrs by SRB assay. In kind it is cell-based. To be noted: L02, 72 h. The gist of the method:
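Normal cells exposed to a range of compound concentrations for 72 h at 37 °C in 5% CO₂. Cells TCA-fixed and viability read by SRB protein staining, normalized to day-0 and negative-control OD. IC50 from non-linear regression; values are means of triplicate measurements.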
Background: In SRB staining, fixed cells bind dye roughly in proportion to their protein.

Experiment [5] concerns MCF7. Description: Induction of apoptosis in human MCF7 cells assessed as necrotic cells at 0.8 uM incubated for 48 hrs by annexin V-FITC and propidium iodide staining based flow cytometry analysis (reference value: 0.3 %). In kind it is functional.
The subject of experiment [6] is MCF7. Description: Induction of apoptosis in human MCF7 cells assessed as viable cells at 0.8 uM incubated for 48 hrs by annexin V-FITC and propidium iodide staining based flow cytometry analysis (reference value: 87.7 %). Format: functional. To be noted: read-out: Activity.
Experiment [7] has as its system MCF7. Briefly: Induction of apoptosis in human MCF7 cells assessed as nuclear fragmentation at 0.2 to 0.8 uM incubated for 48 hrs by Hoechst 33342 staining based fluorescence microscopic analysis. To be noted: dose microM 0.2-0.8, time 48.0 hrs. Format: functional, cell-based. The gist of the method: (§1)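 MCF-7 cells seeded at 2×10⁵ per well in 6-well plates and allowed to settle 12 h. Treated 48 h, with medium-only controls. Stained with Hoechst 33342 for 30 min, washed, and nuclear morphology imaged by fluorescence microscopy.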

The subject of experiment [8] is MCF7. Description: Induction of apoptosis in human MCF7 cells assessed as early apoptotic cells at 0.4 uM incubated for 48 hrs by annexin V-FITC and propidium iodide staining based flow cytometry analysis (reference value: 2.7 %). In kind it is functional.
Experiment [9] relates to MCF7. Description: Induction of apoptosis in human MCF7 cells assessed as chromatin condensation at 0.2 to 0.8 uM incubated for 48 hrs by Hoechst 33342 staining based fluorescence microscopic analysis. In kind it is functional, cell-based. The conditions noted are these: dose microM 0.2-0.8, time 48.0 hrs. The method, boiled down:
as §1

The target in experiment [10] is Phosphatidylinositol 4,5-bisphosphate 3-kinase catalytic subunit alpha isoform (Homo sapiens, UniProt P42336). Description: Inhibition of PI3Kalpha (unknown origin) using lipid as substrate incubated for 15 mins followed by substrate addition and measured after 60 mins ADPGloTM reagent based assay. The gist of the method: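 ADP-Glo luminescent readout of ADP formed. Isoforms tested: p110α/p85α, p110β/p85α, p120γ and p110δ/p85α, each in PI3K reaction buffer with lipid substrate. Enzyme preincubated with compound for 15 min at room temperature. ADP-Glo reagent added for 40 min, then detection reagent for 40 min. IC50 from normalized nonlinear dose–response fit.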
Phosphatidylinositol 4,5-bisphosphate 3-kinase catalytic subunit alpha isoform, sequence (P42336 whole entry, canonical isoform): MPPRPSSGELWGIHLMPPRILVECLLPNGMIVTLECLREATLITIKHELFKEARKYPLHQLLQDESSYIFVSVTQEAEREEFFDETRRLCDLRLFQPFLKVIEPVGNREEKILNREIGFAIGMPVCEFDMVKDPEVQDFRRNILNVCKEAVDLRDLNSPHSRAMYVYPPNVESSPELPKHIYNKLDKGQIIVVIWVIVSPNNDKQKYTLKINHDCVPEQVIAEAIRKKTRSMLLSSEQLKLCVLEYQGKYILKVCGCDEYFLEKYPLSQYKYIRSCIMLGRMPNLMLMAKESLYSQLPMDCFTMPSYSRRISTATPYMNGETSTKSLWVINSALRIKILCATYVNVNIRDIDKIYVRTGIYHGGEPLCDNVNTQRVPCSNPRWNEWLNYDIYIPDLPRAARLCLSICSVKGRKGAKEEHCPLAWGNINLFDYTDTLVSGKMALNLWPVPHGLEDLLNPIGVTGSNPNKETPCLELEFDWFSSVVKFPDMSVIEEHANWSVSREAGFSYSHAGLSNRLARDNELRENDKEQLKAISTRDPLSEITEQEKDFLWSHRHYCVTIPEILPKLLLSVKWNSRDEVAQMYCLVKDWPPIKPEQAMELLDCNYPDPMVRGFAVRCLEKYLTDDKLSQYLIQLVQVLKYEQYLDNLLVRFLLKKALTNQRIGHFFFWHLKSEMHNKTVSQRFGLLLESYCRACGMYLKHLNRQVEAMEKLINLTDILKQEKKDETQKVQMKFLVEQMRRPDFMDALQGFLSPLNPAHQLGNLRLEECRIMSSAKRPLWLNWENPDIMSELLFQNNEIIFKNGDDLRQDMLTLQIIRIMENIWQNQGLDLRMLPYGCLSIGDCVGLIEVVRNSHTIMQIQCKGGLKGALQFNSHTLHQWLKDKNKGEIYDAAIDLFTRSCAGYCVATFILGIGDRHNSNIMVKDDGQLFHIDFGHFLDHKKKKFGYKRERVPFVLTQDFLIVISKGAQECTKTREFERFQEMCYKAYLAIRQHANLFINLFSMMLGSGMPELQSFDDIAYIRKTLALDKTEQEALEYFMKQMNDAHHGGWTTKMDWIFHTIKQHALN

The test system of experiment [11] is MCF7. Description: Induction of apoptosis in human MCF7 cells assessed as necrotic cells at 0.4 uM incubated for 48 hrs by annexin V-FITC and propidium iodide staining based flow cytometry analysis (reference value: 0.3 %). In kind it is functional.
Experiment [12] concerns the target Epidermal growth factor receptor (Homo sapiens, UniProt P00533). Briefly: Inhibition of EGFR (unknown origin) using FAM-labeled peptide as substrate incubated for 10 mins followed by substrate addition and measured after 1 hr by mobility shift assay. The method, boiled down: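 Mobility shift assay in 50 mM HEPES pH 7.5, 10 mM MgCl₂, 2 mM DTT, 0.0015% Brij35. Compound in 10-point DMSO dilution, run in duplicate. Enzyme preincubated with compound 10 min at room temperature. FAM-labeled peptide and ATP then added and reaction run at 28 °C for 1 h. Stopped with EDTA buffer; conversion turned into percent inhibition and fitted to a Hill equation for IC50.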

The subject of experiment [13] is MCF7. Description: Induction of apoptosis in human MCF7 cells assessed as late apoptotic cells at 0.2 uM incubated for 48 hrs by annexin V-FITC and propidium iodide staining based flow cytometry analysis (reference value: 9.2 %). Format: functional.

Activity calls are given as the source filed them. No cut-off for these calls is given here.

Epidermal growth factor receptor, sequence (P00533 whole entry): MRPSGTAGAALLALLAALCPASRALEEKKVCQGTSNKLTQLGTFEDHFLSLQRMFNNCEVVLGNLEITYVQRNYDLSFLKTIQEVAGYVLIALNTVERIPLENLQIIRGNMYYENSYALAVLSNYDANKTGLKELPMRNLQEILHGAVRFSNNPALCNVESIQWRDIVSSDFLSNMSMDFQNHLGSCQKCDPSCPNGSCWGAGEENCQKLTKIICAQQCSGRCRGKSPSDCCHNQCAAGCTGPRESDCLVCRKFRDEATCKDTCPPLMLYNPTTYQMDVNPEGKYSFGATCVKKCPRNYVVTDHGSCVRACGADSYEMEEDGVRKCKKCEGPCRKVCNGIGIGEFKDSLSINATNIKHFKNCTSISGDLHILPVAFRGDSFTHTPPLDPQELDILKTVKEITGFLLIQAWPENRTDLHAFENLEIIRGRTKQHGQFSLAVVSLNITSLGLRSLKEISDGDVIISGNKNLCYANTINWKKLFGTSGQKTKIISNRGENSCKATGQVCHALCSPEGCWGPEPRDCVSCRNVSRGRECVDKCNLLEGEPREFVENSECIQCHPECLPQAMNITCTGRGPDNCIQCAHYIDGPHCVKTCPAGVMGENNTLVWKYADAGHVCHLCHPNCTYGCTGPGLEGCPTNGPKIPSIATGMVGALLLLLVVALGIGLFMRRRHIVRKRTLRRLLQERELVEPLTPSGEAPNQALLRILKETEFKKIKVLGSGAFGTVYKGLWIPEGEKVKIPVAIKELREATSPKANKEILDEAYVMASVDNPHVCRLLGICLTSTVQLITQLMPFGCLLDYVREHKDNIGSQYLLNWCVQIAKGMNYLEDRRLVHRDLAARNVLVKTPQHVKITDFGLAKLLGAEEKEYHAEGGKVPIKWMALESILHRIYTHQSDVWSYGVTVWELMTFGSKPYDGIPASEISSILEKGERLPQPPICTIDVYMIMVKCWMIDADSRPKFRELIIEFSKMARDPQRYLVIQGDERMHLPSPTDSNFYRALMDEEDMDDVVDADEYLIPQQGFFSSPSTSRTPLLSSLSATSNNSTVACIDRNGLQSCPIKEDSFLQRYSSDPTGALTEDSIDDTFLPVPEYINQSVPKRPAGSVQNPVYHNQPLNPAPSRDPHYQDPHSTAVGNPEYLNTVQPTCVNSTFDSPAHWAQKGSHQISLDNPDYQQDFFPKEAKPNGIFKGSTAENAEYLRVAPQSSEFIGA

Regarding `COc1ncc(-c2ccc3ncnc(Nc4cnn(CCO)c4)c3c2)cc1NS(=O)(=O)c1ccc(F)cc1F`, the inhibition entry in experiment [1] is “Active”. For the same compound, the Activity was determined as 2.2% in experiment [2]; 2.7% in experiment [5]; 3.8% in experiment [8]; 2.6% in [11]; 20.6% in [13]. Moreover, the IC50 in experiment [3] is 3.1 µM; in experiment [4], 60 µM; in experiment [10], 0.2 nM; in experiment [12], over 10 µM. In addition, the viability at 0.8 µM in [6] was determined as 70.3%. Moreover, the result in experiment [7] and in [9] was Active.
